Results from PubChem BioAssay.
Records with an inconclusive call do not appear.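 The calls were made as follows, unless noted: active = viability increase at or above a cutoff of the median across tested compounds plus 3 SD (cut at about 8.5% in these data, passing the limit was not always enough); inconclusive = some gains above the cutoff, reason not given; inactive = the rest.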

What was measured:
[1] = S. cerevisiae growth inhibition in permissive medium (OD615), pilot counter-assay for S. cerevisiae lifespan shortening project, permissive growth control (AID 705;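 active = growth inhibition above 25% in both replicates, a cutoff set 3 SD above the mean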); conditions: OD615, 24 h, at 10 µM, hits give high values
Method in brief: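 Material: engineered DeaD yeast; compound dosing: one dose 10 µM, DMSO 0.25% final; measure: yeast growth inhibition indicated by reduced 24 h OD615; detection: OD615 turbidity read; incubation: cells pre-grown 4 h, then 24 h compound exposure, 30 °C humidified; medium: permissive synthetic complete medium with raffinose and galactose carbon sources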

[2] = S. cerevisiae growth inhibition in restrictive medium, OD615, pilot screen, restrictive growth control, yeast lifespan reduction project (AID 706;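 active = growth inhibition above a set limit, 3 SD over mean compound inhibition, in both replicates, cut at about 43% in these data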;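 also: modified DeaD lifespan yeast strain shifted to restrictive glucose medium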); conditions: OD615, 48 h, at 10 µM, hits give high values
Method in brief: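 material = engineered S. cerevisiae DeaD strain | medium = glucose-based CSMM-D restrictive medium | times = 4 h pre-incubation, 48 h exposure at 30 °C | technique = OD615 absorbance reading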

[3] = doxorubicin toxicity protection in MRP-1 cells – H69AR cells, CellTiter-Glo, duplicate, MRP-1 activator project, pilot screen (AID 807); conditions: H69AR viability with doxorubicin, CellTiter-Glo luminescence; at 10 µM; hits give high values;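 also: compound pretreatment 18-22 h then 72 h combined with doxorubicin; 0% = doxorubicin alone and 100% = vehicle without doxorubicin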
[4] = viability of HCT116 without oncogenic beta-catenin – human colon tumor cells, pilot screen (AID 823;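 active = cell viability at or below a set limit in both duplicate runs, the limit being the all-compound median minus 4 SD, cut at about 23% in these data, passing the limit was not always enough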;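 also: 0% = wells killed by 20 µM Hyamine and 100% = untreated DMSO cell wells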); conditions: HCT116 beta-catenin knockout viability, CellTiter-Glo, 60 h; at 10 µM; hits give low values
[5] = viability of PTEN-null HCT116 cells – cell-based, HCT116 clonal line, CellTiter-Glo, pilot screen (AID 824;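 active = viability at or below 27.92% in each of two runs, the all-compound median minus 4 SD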;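 also: 0% = 20 µM Hyamine control and 100% = vehicle cell control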); conditions: HCT116 PTEN-deleted viability, 60 h, at 10 µM, hits give low values
[6] = RAM pathway blockade in budding yeast – dse1pr::URA3 reporter, 5-FOA selection, pilot screen (AID 869;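 active = inhibition over a set limit, the all-compound mean plus 3 SD, in both replicate runs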;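 also: 0% = DMSO wells with no growth and 100% = 10 µM 1-NA-PP1 with full growth; RAM network block rescues cells from 5-FOA so hits raise OD615 growth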); conditions: S. cerevisiae dse1pr::URA3 5-FOA growth, OD615, 2 d; at 10 µM; hits give high values; strain carries analog-sensitive mutant Cbk1 kinase
[7] = RAM signaling pathway blockade in yeast – S. cerevisiae, Pdr1DBD-CYC8 efflux-inhibited sensitized strain, primary screen (AID 1298;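 active = RAM network inhibition above 8.4% in each of two replicates, 3 SD over the compound average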;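 also: 0% = DMSO untreated cells without growth and 100% = 10 µM 1-NA-PP1 full growth; higher means more yeast growth rescued from 5-FOA killing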); conditions: S. cerevisiae cbk1-as DSE1-URA3 strain, 5-FOA growth OD615, 2 d; at 50 µM; hits give high values

CC(C)C(NS(=O)(=O)c1ccc2c(c1)oc(=O)n2C)C(=O)N1CCN(Cc2ccccc2)CC1 (stereo not given)
inactive: growth inhibition [1] -5.8% | growth inhibition [2] -20.3% | viability increase [3] -3.99% | viability [4] 88.9% | viability [5] 92% | inhibition [6] 2.62% | RAM network inhibition [7] -2.73%

O=c1c2c3c(sc2nc2n1CCCCC2)CCCCC3
inactive: growth inhibition [1] -11.5% | growth inhibition [2] -20.9% | viability increase [3] 0.17% | viability [4] 91.3% | viability [5] 91.7% | inhibition [6] 1.92% | RAM network inhibition [7] 6.27%

Cc1n[nH]c(C)c1S(=O)(=O)N(CC(=O)N1CCc2ccccc21)c1ccc(C(C)C)cc1
inactive: growth inhibition [1] -9.99% | growth inhibition [2] 9.17% | viability increase [3] -7.59% | viability [4] 89.6% | viability [5] 83.3% | inhibition [6] 1.94% | RAM network inhibition [7] 8.57%

COc1ccc(Cl)cc1NC(=O)c1cnc2n(c1=O)CCS2
inactive: growth inhibition [1] -7.35% | growth inhibition [2] 3.42% | viability increase [3] -4.43% | viability [4] 94.5% | viability [5] 89.2% | inhibition [6] 2.78% | RAM network inhibition [7] 3.81%

O=C1CCC/C1=c1\s/c(=C\c2cccnc2)c(=O)n1-c1ccccc1
inactive: growth inhibition [1] -9.13% | growth inhibition [2] -8.32% | viability increase [3] -5.83% | viability [4] 103% | viability [5] 89.6% | inhibition [6] 0.465% | RAM network inhibition [7] 7.11%

COc1cccc(-c2nc3cc(C)ccc3o2)c1
inactive: growth inhibition [1] -5.93% | growth inhibition [2] 0.415% | viability increase [3] -4.74% | viability [4] 87.2% | viability [5] 75.4% | inhibition [6] 1.08% | RAM network inhibition [7] 4.09%

C=CCN(C1CCCCC1)S(=O)(=O)c1ccc2c(c1)oc(=O)n2C
inactive: growth inhibition [1] -16.7% | growth inhibition [2] -11.6% | viability increase [3] -4.14% | viability [4] 86.5% | viability [5] 80.4% | inhibition [6] 2.28% | RAM network inhibition [7] 6%

C=CCOc1ccc(/C=C/C(C)=N\O)cc1
inactive: growth inhibition [1] 3.48% | growth inhibition [2] 7.77% | viability increase [3] -3.27% | viability [4] 93.2% | viability [5] 96.3% | inhibition [6] 1.11% | RAM network inhibition [7] 9.15%

O=C(NC(C(=O)c1ccccc1)N1CCOCC1)c1ccccc1 (stereo not given)
inactive: growth inhibition [1] -2.93% | growth inhibition [2] 13.8% | viability increase [3] -2.37% | viability [4] 99.3% | viability [5] 101% | inhibition [6] 1.61% | RAM network inhibition [7] 1.98%

O=C(CC1Oc2ccccc2NC1=O)NCCc1ccccc1 (stereo not given)
inactive: growth inhibition [1] -0.525% | growth inhibition [2] 0.925% | viability increase [3] 0.98% | viability [4] 107% | viability [5] 105% | inhibition [6] 2.94% | RAM network inhibition [7] 9.58%

COc1ccc(NC(=O)CN2C(=O)CC(C)(C)S(=O)(=O)c3ccccc32)cc1
inactive: growth inhibition [1] -4.11% | growth inhibition [2] 2.55% | viability increase [3] 0.92% | viability [4] 104% | viability [5] 96.7% | inhibition [6] 1.35% | RAM network inhibition [7] 2.45%

CC1Cc2nc(SCC(=O)Nc3ccc4c(c3)OCO4)n(CCc3ccccc3)c(=O)c2S1 (stereo not given)
inactive: growth inhibition [1] -14% | growth inhibition [2] -23.8% | viability increase [3] -2.89% | viability [4] 94.4% | viability [5] 87.1% | inhibition [6] 2.35% | RAM network inhibition [7] 7.17%

CC(NC(=O)C1CCC(=O)N1Cc1ccc(F)cc1)c1ccc2c(c1)OCCO2 (stereo not given)
inactive: growth inhibition [1] -1.08% | growth inhibition [2] -4.75% | viability increase [3] -1.94% | viability [4] 96.4% | viability [5] 94.9% | inhibition [6] 0.975% | RAM network inhibition [7] 4.36%

CCCCN(C)C(=O)C(Cc1ccccc1)NS(=O)(=O)c1ccc2c(c1)CCC(=O)N2 (stereo not given)
inactive: growth inhibition [1] -18.6% | growth inhibition [2] -11.7% | viability increase [3] -2.47% | viability [4] 89.5% | viability [5] 90.2% | inhibition [6] 1.44% | RAM network inhibition [7] 6.27%

CC1C(=O)CC(c2ccccc2)N(C)C1c1ccccc1 (stereo not given)
inactive: growth inhibition [1] -16% | growth inhibition [2] -18% | viability increase [3] -4.71% | viability [4] 82.8% | viability [5] 84.1% | inhibition [6] 2.57% | RAM network inhibition [7] 8%

COc1ccccc1OCC(=O)N(Cc1nc(-c2ccc(Cl)cc2)no1)C(C)C
inactive: growth inhibition [1] -16.3% | growth inhibition [2] -10.6% | viability increase [3] 2.37% | viability [4] 84.7% | viability [5] 82.5% | inhibition [6] 1.4% | RAM network inhibition [7] 6.52%

CCn1c(C(=O)NC(C)c2ccc3c(c2)OCCO3)cc2sccc21 (stereo not given)
inactive: growth inhibition [1] -7.09% | growth inhibition [2] -9.22% | viability increase [3] -0.14% | viability [4] 96.1% | viability [5] 82% | inhibition [6] 1.62% | RAM network inhibition [7] 3.22%

COc1ccc(NC(=O)NCCN2CCN(c3cccc(Cl)c3)CC2)cc1
inactive: growth inhibition [1] 1.49% | growth inhibition [2] -5.71% | viability increase [3] -1.77% | viability [4] 76.9% | viability [5] 71.9% | inhibition [6] 0.88% | RAM network inhibition [7] 3.82%

COc1cc(Cl)c(S(=O)(=O)NCc2cccnc2)cc1Cl
inactive: growth inhibition [1] -9.13% | growth inhibition [2] -9.08% | viability increase [3] 0.38% | viability [4] 99.5% | viability [5] 97.3% | inhibition [6] 0.745% | RAM network inhibition [7] 4.73%

O=C(NCCc1csc(-c2ccccc2)n1)c1cccs1
inactive: growth inhibition [1] -8.41% | growth inhibition [2] 2.89% | viability increase [3] 2.21% | viability [4] 93.7% | viability [5] 94.5% | inhibition [6] 0.41% | RAM network inhibition [7] 3.89%

CCOC(=O)N1CCC(NC(=O)c2cc3c(-c4ccccc4F)nn(C)c3s2)CC1
inactive: growth inhibition [1] -7.38% | growth inhibition [2] -13.5% | viability increase [3] -3.97% | viability [4] 75.6% | viability [5] 84.2% | inhibition [6] 1.74% | RAM network inhibition [7] 0.42%

CCOCCn1c(SCC(=O)OCc2ccccc2)nc2c1c(=O)[nH]c(=O)n2C
inactive: growth inhibition [1] -13.7% | growth inhibition [2] -14.2% | viability increase [3] -0.57% | viability [4] 104% | viability [5] 101% | inhibition [6] 0.495% | RAM network inhibition [7] 3.42%

CCOc1ccc(NC(=O)C2C3C=CC4(CN(C(C(=O)OC)C(C)C)C(=O)C24)O3)cc1 (stereo not given)
inactive: growth inhibition [1] -9.79% | growth inhibition [2] 5.85% | viability increase [3] -1.43% | viability [4] 108% | viability [5] 102% | inhibition [6] 1.31% | RAM network inhibition [7] 6.37%

CC(=O)N1CCc2cc(C(=O)CN3CCCN(Cc4ccc(F)cc4)C3)ccc21
inactive: growth inhibition [1] 4.55% | growth inhibition [2] 9.21% | viability increase [3] -1.12% | viability [4] 102% | viability [5] 95.8% | inhibition [6] 1.48% | RAM network inhibition [7] 2.92%

CCC1CCCCN1Cc1ccc(OC)c(OC)c1 (stereo not given)
inactive: growth inhibition [1] -7.04% | growth inhibition [2] -8.04% | viability increase [3] -2.09% | viability [4] 87.8% | viability [5] 96.9% | inhibition [6] 2.01% | RAM network inhibition [7] -1.61%

COc1ccc(-c2nc(C(N)=O)c3[nH]c(=O)n(-c4ccccc4OC)c3n2)c(OC)c1
inactive: growth inhibition [1] -0.775% | growth inhibition [2] 4.02% | viability increase [3] -4.59% | viability [4] 74.1% | viability [5] 63.2% | inhibition [6] 0.63% | RAM network inhibition [7] 0.1%

O=C(NCc1ccccn1)C1CCC(=O)N1C1CCCC1 (stereo not given)
inactive: growth inhibition [1] -0.9% | growth inhibition [2] 3.94% | viability increase [3] -0.45% | viability [4] 98.2% | viability [5] 98% | inhibition [6] 1.67% | RAM network inhibition [7] 4.67%

CC1CCCC(NC(=O)c2ccc(CNc3c(N4CCCC4)c(=O)c3=O)cc2)C1C (stereo not given)
inactive: growth inhibition [1] -6.62% | growth inhibition [2] 2.02% | viability increase [3] -2.4% | viability [4] 90.7% | viability [5] 84.4% | inhibition [6] 2.51% | RAM network inhibition [7] 2.5%

COc1ccc2oc(-c3ccccc3)c(C(N)=O)c2c1
inactive: growth inhibition [1] 2.25% | growth inhibition [2] 11.4% | viability increase [3] -2.49% | viability [4] 99.1% | viability [5] 97.5% | inhibition [6] 0.53% | RAM network inhibition [7] 1.82%

CCCC(=O)C1=C(O)C(C(=O)OC)C(C)(C)CC1=Nc1ccccc1 (stereo not given)
inactive: growth inhibition [1] -12.6% | growth inhibition [2] -6.79% | viability increase [3] -0.91% | viability [4] 91.2% | viability [5] 88.6% | inhibition [6] 0.685% | RAM network inhibition [7] 2.75%

CC(C)CCOc1cccc(C2c3c(oc4ccccc4c3=O)C(=O)N2CCCN2CCOCC2)c1 (stereo not given)
inactive: growth inhibition [1] -3.75% | growth inhibition [2] -23.9% | viability increase [3] -4.89% | viability [4] 87.9% | viability [5] 84.2% | inhibition [6] 0.82% | RAM network inhibition [7] 6.7%

CC1=C(C(=O)OC2CCCCC2)C(c2ccco2)C2=C(CC(C)(C)CC2=O)N1 (stereo not given)
inactive: growth inhibition [1] -8.2% | growth inhibition [2] -8.91% | viability increase [3] -7.87% | viability [4] 64.8% | viability [5] 62.7% | inhibition [6] 0.115% | RAM network inhibition [7] 2.03%

COc1ccc(NC(=O)c2cnn3c(C(F)(F)F)cc(-c4ccco4)nc23)cc1OC
inactive: growth inhibition [1] -11.5% | growth inhibition [2] -12.4% | viability increase [3] -0.73% | viability [4] 96.5% | viability [5] 93% | inhibition [6] 1.89% | RAM network inhibition [7] 2.09%

Cc1ccc(CN2CCN(CC(=O)N3CCC(C(N)=O)CC3)C2=O)cc1
inactive: growth inhibition [1] 0.425% | growth inhibition [2] 1.62% | viability increase [3] -0.17% | viability [4] 105% | viability [5] 101% | inhibition [6] 2.1% | RAM network inhibition [7] 3.53%

CC1Cc2ccccc2N1C(=O)c1cnc2n(c1=O)CCS2 (stereo not given)
inactive: growth inhibition [1] -2.36% | growth inhibition [2] -4.37% | viability increase [3] -0.53% | viability [4] 94.4% | viability [5] 98.9% | inhibition [6] -0.135% | RAM network inhibition [7] 2.13%
